Reference: ChEMBL document CHEMBL4665721, “Mdm2 inhibitors as a platform for the design of P-glycoprotein inhibitors” (Bioorg Med Chem Lett, 2020)
Activity calls are given as the source filed them. The calls are words filed in the database; no cut-off is given here.

Experiments:
Homo sapiens [1] = organism: Homo sapiens; assay: Inhibition of P-gp-mediated Rhodamine-123 efflux in human MCF7 cells assessed as Rhodamine-123 accumulation measured after 40 mins by spectrofluorimetry; format: cell-based
Outline: (§1)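 Cells in DMEM, 96-well plates, grown to 30% confluency, then co-treated with compounds and Rhodamine 123 (1 μM in solution). Even cell distribution checked by imaging. After 40 min, cells were washed and Rhodamine 123 fluorescence read on a plate reader (ex 488 nm, em 515-575 nm). Signal with 0.5 μM tariquidar in each line set to 100%. Triplicate; mean ± SEM.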

Homo sapiens [2] = organism: Homo sapiens; assay: Inhibition of P-gp-mediated Rhodamine-123 efflux in human p53 -/- HCT-116 assessed as Rhodamine-123 accumulation measured after 40 mins by spectrofluorimetry; outline: as §1
HCT-116 = assay: Growth inhibition of human p53 -/- NCI-HCT-116 cells upto 10 uM incubated for 48 hrs; format: functional, cell-based; details: dose microM <=10, time 48.0 hrs
Outline: (§2)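 Cells plated in DMEM and grown 48 h in 96-well optical-bottom plates before treatment. Compounds were added as 200X dilutions of DMSO stocks and tested up to 10 μM. After 48 h, wells were washed with PBS and monolayer confluence was scored by brightfield imaging. Untreated cells served as controls. Triplicate; mean ± SEM.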

NCI-H1299 = assay: Growth inhibition of human p53 -/- H1299 cells upto 10 uM incubated for 48 hrs; details: dose microM <=10, time 48.0 hrs
Homo sapiens [3] = organism: Homo sapiens; assay: Inhibition of P-gp-mediated Rhodamine-123 efflux in human p53 -/- H1299 cells assessed as Rhodamine-123 accumulation measured after 40 mins by spectrofluorimetry
MCF7 = assay: Growth inhibition of human MCF7 upto 10 uM incubated for 48 hrs; format: functional, cell-based; details: dose microM <=10, time 48.0 hrs; outline: as §2

SMILES	inhibition (Homo sapiens [2])	inhibition (Homo sapiens [1])	inhibition (HCT-116)	inhibition (NCI-H1299)	inhibition (Homo sapiens [3])	inhibition (MCF7)
COc1cc2c(cc1OC)CN(CCc1ccc(NC(=O)c3cc(OC)c(OC)cc3NC(=O)c3cnc4ccccc4c3)cc1)CC2			inactive	inactive		inactive
COc1ccc(C2=N[C@@H](c3ccc(Cl)cc3)[C@@H](c3ccc(Cl)cc3)N2C(=O)N2CCNC(=O)C2)c(OC(C)C)c1					Active	
O=C(NCc1ccc(F)cc1)c1ccc(/C=C2\C(=O)N(CN3CCN(Cc4cccc(Cl)c4)CC3)c3ccc(Cl)cc32)cc1	Active	Active			Active	

Second part, led by results:

inhibition (Homo sapiens [2])	SMILES	inhibition (Homo sapiens [1])	inhibition (HCT-116)	inhibition (NCI-H1299)	inhibition (Homo sapiens [3])	inhibition (MCF7)
inactive	CC(C)[C@@H](CS(=O)(=O)C(C)C)N1C(=O)[C@@](C)(CC(=O)O)C[C@H](c2cccc(Cl)c2)[C@H]1c1ccc(Cl)cc1	inactive	Active	Active	Active	
Active	N[C@H](C(=O)OCCCOC1(c2ccc(Cl)cc2)c2ccccc2C(=O)N1Cc1ccc(Cl)cc1)c1ccccc1 (stereo not given in full)	Active			Active	
